FXN GAA850 act: FXN promoter activators, primary screen, cell-based, luciferase luminescence, HEK293 lucGAA850; HEK293 lucGAA850 FXN promoter luciferase reporter, 24 h; percent of 10 µM SAHA response; activation, % at 6 µM; 360,000 compounds, 0.56% hits;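 active = activation above the average of all compounds screened plus 3 SD, cutoff fixed separately per campaign, cut at about 7.5% in these data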
MC4R antagonist: MC4R antagonists of cAMP signaling, primary screen, cell-based, TR-FRET, antagonist arm of biased-ligand search. Melanocortin receptor 4 (Homo sapiens), P32245. MC4R-expressing cells, MTII-stimulated cAMP, LANCE TR-FRET. 360,000 compounds, 0.48% hits. inhibition, % at 6.5 µM. AID 540295, 2011;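 active = inhibition above its plate's cutoff, the mean of tested wells on that plate plus 3 SD, cut at about 29% in these data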
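System: U2OS cells stably expressing human melanocortin 4 receptor (MC4R). Reagent: Melanotan II challenge after compound preincubation. Doses: 6.5 µM. Times: 30-min compound, 1-h challenge, 1-h detection, room temperature. Measured by: TR-FRET with Eu-cAMP and labeled anti-cAMP, 671 nm. Replicates: singlicate.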
MC4R barr agon: MC4R agonists recruiting beta-arrestin, primary screen, cell-based, luminescence, agonist arm of biased-ligand search; U2OS MC4R beta-arrestin complementation; percent of melanotan II response, DMSO zero; activation, % at 8.9 µM; 360,000 compounds, 0.98% hits; AID 540308, 2011;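 active = activation above a per-plate cutoff, the mean activation of sample wells on that plate plus 3 SD, cut at about 8% in these data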
HTR2A ag: mouse Htr2a agonists via beta-arrestin recruitment, primary screen, cell-based, luminescence; CHO-K1 mHTR2A beta-arrestin complementation; percent of 30 µM serotonin response; activation, % at 7.6 µM; 360,000 compounds, 0.66% hits;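 active = activation above a run cutoff, the mean activation of all tested compounds plus 3 SD, cut at about 14% in these data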
AHR activator: AHR activators, primary screen, cell-based, luminescence, luciferase reporter, human | Aryl hydrocarbon receptor (Homo sapiens), P35869 | AHR-responsive luciferase reporter cells | activation, % at 5 µM | 320,000 compounds, 2.5% hits; in the data active = activation above about 47%
MC4R barr conf: MC4R beta-arrestin agonists, retest, confirmation, cell-based, luminescence, U2OS. shares compounds with MC4R barr agon. U2OS MC4R beta-arrestin recruitment; scaled DMSO 0%, Melanotan II 100%. activation, % at 8.9 µM. 2,400 compounds, 31% hits. AID 602192, 2012;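 active = mean activation across replicates above the hit cutoff set in the earlier primary screen, cut at about 8% in these data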
MOR-DOR barr ag: agonists of MOR-DOR heterodimerization, counter-screen for MC4R biased agonist project, cell-based, luminescence; shares compounds with MC4R barr agon; U2OS PathHunter beta-arrestin, beta-gal luminescence; percent of deltorphin B response, DMSO zero; activation, % at 9.2 µM; 2,400 compounds, 5.8% hits; AID 602194, 2012;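 active = mean activation across replicates exceeds the hit threshold derived in the earlier primary screen, cut at about 18% in these data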
Target sequence (P35372 whole entry, looked up): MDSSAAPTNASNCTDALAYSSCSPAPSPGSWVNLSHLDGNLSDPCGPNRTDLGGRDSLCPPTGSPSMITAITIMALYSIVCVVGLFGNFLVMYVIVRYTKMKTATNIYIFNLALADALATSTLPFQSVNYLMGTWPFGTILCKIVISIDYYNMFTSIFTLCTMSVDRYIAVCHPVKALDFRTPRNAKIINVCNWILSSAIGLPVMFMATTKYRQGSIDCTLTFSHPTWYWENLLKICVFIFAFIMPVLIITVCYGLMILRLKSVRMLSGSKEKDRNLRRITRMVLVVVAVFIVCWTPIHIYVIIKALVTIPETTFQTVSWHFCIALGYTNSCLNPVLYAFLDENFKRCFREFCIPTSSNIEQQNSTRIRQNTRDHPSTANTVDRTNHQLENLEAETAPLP
Target sequence (P41143 whole entry, looked up): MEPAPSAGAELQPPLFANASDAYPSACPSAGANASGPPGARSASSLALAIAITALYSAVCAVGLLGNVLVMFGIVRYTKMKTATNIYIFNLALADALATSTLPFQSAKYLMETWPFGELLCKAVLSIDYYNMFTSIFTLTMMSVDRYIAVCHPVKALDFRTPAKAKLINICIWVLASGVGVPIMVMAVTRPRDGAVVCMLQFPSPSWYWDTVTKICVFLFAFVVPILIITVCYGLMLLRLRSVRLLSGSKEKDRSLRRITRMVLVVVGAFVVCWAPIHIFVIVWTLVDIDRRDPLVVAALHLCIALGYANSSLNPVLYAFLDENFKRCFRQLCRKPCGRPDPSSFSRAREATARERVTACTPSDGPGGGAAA
Numbers stand for hits; i = inactive; nt = no result given. Compounds with a hit are over-represented: about 4.7% of the library has one in this group of screens.

SMILES	FXN GAA850 act	MC4R antagonist	MC4R barr agon	HTR2A ag	AHR activator	MC4R barr conf	MOR-DOR barr ag
O=C1NC[C@@H](Cc2cccc3ccccc23)N(CCc2cc(C(F)(F)F)cc(C(F)(F)F)c2)C1=O	i	i	11	i	i	9.8	i
CC1(NC(=S)Nc2ccc3ccccc3c2)CCS(=O)(=O)C1 (stereo not drawn)	i	i	i	i	i	nt	nt
ON=Cc1ccnc2ccccc12	i	i	i	i	nt	nt	nt
O=C(NC(=S)NCC1CCCO1)C(c1ccccc1)c1ccccc1 (stereo not drawn)	i	i	13.3	i	i	i	i
COc1ccc2cc3cc(C(=O)NCc4cccs4)oc3nc2c1	i	i	11	i	i	i	i
CCN(CC(=O)NCc1cccs1)C(=O)c1cccc(S(=O)(=O)N2CC(C)OC(C)C2)c1 (stereo not drawn)	i	i	i	i	i	nt	nt
CSc1sc(-c2nnc(SCC(=O)Nc3ccc(Cl)cc3)n2C)c2c1C=CCC2	i	i	16	i	i	i	i
O=C1Nc2ccccc2SC1=Cc1ccccc1	i	i	i	i	nt	nt	nt
FC(F)(F)c1ccccc1Cc1c(-c2cccc(Cl)c2)nc2c3ccccc3ccn12	nt	nt	nt	i	nt	nt	nt
CC(C)(C)[C@H]1COC(=O)[C@@H](Cc2ccc(F)cc2)CC/C=C/C[C@@H](CC(=O)N[C@@H](CO)Cc2ccccc2)C(=O)N1	i	i	i	i	i	nt	nt
Cc1ccc(NC(=O)c2ccc(NCc3ccco3)c([N+](=O)[O-])c2)cc1Cl	i	i	11	i	i	25	26
Cc1ccc(CN2CC(C(=O)Nc3nnc(SCc4c(Cl)cccc4Cl)s3)CC2=O)cc1 (stereo not drawn)	i	i	29	i	i	i	i
O=c1c2ccccc2nc2n1CCC2O (stereo not drawn)	i	i	i	i	i	nt	nt
Cc1nc2c(OCc3ccc(OC(F)F)cc3)cccn2c1N(C)C(=O)CCC1CCCC1	i	i	i	i	nt	nt	nt
CC=CCn1c(SCc2ccccc2)nc2c1c(=O)[nH]c(=O)n2C	i	i	i	i	nt	nt	nt
Cn1nc(-c2ccc(Cl)cc2)cc1NC(=O)Nc1ccccc1	i	i	i	i	i	nt	nt
CC1(C)Cc2c(sc3nc(-c4ccccc4)n(N)c(=O)c23)CO1	i	i	i	i	i	nt	nt
Cc1ccnc(SCC(=O)Nc2oc(-c3ccccc3)c(-c3ccccc3)c2C#N)n1	i	i	17	i	i	i	i
O=C(Nc1ccc(F)cc1)C1C(c2ccccc2)C1(Cl)Cl (stereo not drawn)	i	i	14.7	i	i	i	i
Cc1cccc(NC(=O)c2ccc(NS(=O)(=O)c3cccc4cccnc34)cc2)c1	i	i	i	i	nt	nt	nt
O=C1CCc2cc(S(=O)(=O)N3CCN(c4ccc(F)cc4)CC3)cc3c2N1CC3	i	i	12.6	i	i	i	i
CCNc1nc2ccccc2[nH]1	i	i	i	i	i	nt	nt
Cc1[nH]nc(-c2ccc(O)cc2O)c1Oc1ccccc1	i	i	i	i	i	nt	nt
O=C(COC(=O)c1cccc(S(=O)(=O)N2CCCCCC2)c1)NCc1ccc(Cl)cc1	i	i	9.8	i	nt	i	i
Cc1nc2ccc(S(=O)(=O)Nc3cccc(-c4nc5cccnc5s4)c3)cc2s1	i	i	i	i	i	nt	nt
SMILES	FXN GAA850 act	MC4R antagonist	MC4R barr agon	HTR2A ag	AHR activator	MC4R barr conf	MOR-DOR barr ag
COc1ccc(NC(=O)c2cc(-c3cccnc3)nc3c(C)c(C)ccc23)c(OC)c1	i	i	i	i	i	nt	nt
O=C(Nc1ccccn1)c1ccco1	i	i	i	i	i	nt	nt
N/C(Cc1ccc(Cl)cc1)=N\OC(=O)CCc1ccccc1	i	i	i	i	nt	nt	nt
Cc1c(Cl)cccc1N=c1c([N+](=O)[O-])nn(-c2ccccc2)n1O	i	i	24	i	55	i	i
O=C(Nc1cccc(O)c1)c1cc2nc(-c3ccccc3)cc(-c3ccccc3)n2n1	i	i	12	i	i	i	i
NC(c1csc(Nc2ccc(C(=O)c3ccccc3)cc2)n1)C1CCCCC1 (stereo not drawn)	i	i	11	i	nt	23	25
Cc1c(P(=S)(c2ccccc2)c2ccccc2)[n+]2ccccc2n1C/C=C/c1ccccc1	i	i	15.2	i	nt	i	36.5
CCOC(=O)c1c(N)c2cc([N+](=O)[O-])ccc2n1C	i	i	15.7	i	i	i	i
Cc1nn(-c2ccccc2)c(N2CCCC2)c1/C=N/NC(=S)Nc1ccccc1F	i	i	14	i	i	i	i
COCc1c(C(=O)OCC(=O)N2c3ccccc3CC2C)oc2ccccc12 (stereo not drawn)	i	i	i	i	i	nt	nt
C=C1C(=O)O[C@@H]2[C@H]1[C@@H](OC(=O)/C(C)=C/C)C/C(C)=C\C(=O)/C=C(\C)[C@@H]2O	i	i	i	i	i	nt	nt
CSc1ccc(C(=O)NC2CCSc3ccccc32)cc1 (stereo not drawn)	i	i	21	i	i	i	i
CCN(CC)c1nc(OCCNC(=O)Nc2ccccc2)nc(N(CC)CC)n1	i	i	13.0	i	i	i	i
CCOc1ccc(CN2CCN(Cc3[nH]c4ccccc4c3C)CC2CCO)cc1 (stereo not drawn)	i	i	11.7	i	i	i	22.4
O=C(NCC1(N2CCCCC2)CCCCC1)c1cccc(S(=O)(=O)Nc2ccc(F)cc2)c1	i	i	i	i	i	nt	nt
CC(=O)N1c2ccccc2Sc2ccccc21	i	i	i	i	nt	nt	nt
Cc1ccc(Nc2c([N+](=O)[O-])c(=O)oc3ccccc23)cc1	i	i	i	i	i	nt	nt
OC(CNCCc1ccc(C(F)(F)F)cc1)COC(c1ccccc1)c1ccccc1 (stereo not drawn)	i	i	36.0	i	i	21.7	i
Cn1nc(-c2ccccc2)cc1NC(=O)Nc1ccc(C(C)(C)C)cc1	i	i	12	i	i	i	i
CC1=C(SCCC#N)S/C(=C2\SC(C)=C(SCCC#N)S2)S1	i	i	19	i	i	i	i
CCN(CC)CCN1C(=O)C(O)=C(C(C)=O)C1c1ccccc1[N+](=O)[O-] (stereo not drawn)	i	i	i	i	i	nt	nt
Cc1ccc(OCC(=O)NC(=S)Nc2cccc(NC(=O)c3ccccc3Cl)c2)cc1	i	i	15	i	i	i	i
